Source: PubChem BioAssay
DAGLB inhibitor = DAGLB lipase inhibitors, primary screen, biochemical, fluorescence, HTS. HEK293T DAGLB membrane lysate, EnzChek fluorogenic substrate. inhibition, % at 5.17 µM. 0.059% of 340,000 active. AID 504411, 2011; in the data active = inhibition above about 34%;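 note: 0% = enzyme with vehicle and 100% = wells lacking enzyme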
VLA-4 inh = inhibition in human VLA-4 binding assay, primary screen, VLA-4 allosteric modulator project, MLPCN library, flow cytometry, VLA-4 expressing cells; 0.2% of 330,000 active; Integrin alpha-4 (Homo sapiens), P13612; ligand binding flow cytometry; inhibition, % (about 7 µM as worked out from the volumes in the protocol); in the data active = inhibition above about 50%
Exocytosis inh = LAMP-1 surface exposure blockers, TALL-104 cells – cell-based, flow cytometry, MLPCN library, primary screen; AID 651702, 2012; 0.66% of 360,000 active; inhibition, % at 10 µM; TALL-104 LAMP-1 surface exposure; cells stimulated with thapsigargin and PMA;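 active = inhibition above about 55%, limit read from the data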
MT1-MMP act inh = blockers of MT1-MMP proenzyme processing, primary screen, HT1080 RFP-PRO-GFP cells, GFP/RFP fluorescence | Matrix metalloproteinase-14 (Homo sapiens), P50281 | GFP/RFP ratio fluorescence, overnight; percent of plate control window, DMSO zero | GFP/RFP ratio change, % at 20 µM | 0.061% of 360,000 active | AID 651647, 2012;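 active = GFP/RFP ratio change of at least 30% with cell ATP level not reduced by more than half and red fluorescence within 50% of control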
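Assay system – RFP-PRO-GFP reporter HT1080 cells · Compound dosing – single dose of 20 µM compound, 1% DMSO final · Incubation – overnight compound exposure at 37 °C · Measure – GFP/RFP fluorescence ratio · Benchmarks – DMSO wells and RFP-L50D-GFP cells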
FGF22 binding-1 = binders of human FGF22 protein, primary screen, FGF22 synaptogenesis inhibitor project, biophysical, thermal shift, single point; activity (Tm shift, normalised), % at 9.99 µM; 1.5% of 340,000 active; recombinant FGF22 thermal shift, SYPRO orange fluorescence; percent of sucrose octasulfate shift, DMSO zero; AID 651658, 2012; Fibroblast growth factor 22 (Homo sapiens), Q9HCT0;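 active = mean Tm shift, scaled 0 neutral to 100 positive control, at about 1.3% or above, every replicate too, limit read from the data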
Target sequence (Q9HCT0 whole entry, looked up): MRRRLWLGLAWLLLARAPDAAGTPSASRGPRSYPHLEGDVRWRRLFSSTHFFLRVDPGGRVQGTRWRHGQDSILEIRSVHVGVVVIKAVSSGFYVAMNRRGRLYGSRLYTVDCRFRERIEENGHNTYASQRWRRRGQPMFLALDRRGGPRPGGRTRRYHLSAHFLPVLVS
ABCB6 inh 2 = ABCB6 transporter inhibitors, primary screen, K562-ABCB6 cells, flow cytometry, MLPCN library; ATP-binding cassette sub-family B member 6 (Homo sapiens), Q9NP58; K562-ABCB6 porphyrin accumulation, 1 h; active compounds read low; fluorescence ratio to DMSO, % at 10 µM; 0.19% of 360,000 active; AID 602162, 2011;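 active = fluorescence ratio to DMSO below 75%, the collection mean minus 3 SD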;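 note: signal is porphyrin accumulated inside mitochondria; 100% equals median channel fluorescence of DMSO control wells; lower ratio means ABCB6 inhibition with less porphyrin fluorescence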
FGF22 binding-2 = binders of human FGF22 protein, dose response, FGF22 synaptogenesis inhibitor project, biophysical, thermal shift, cherry-pick retest; recombinant FGF22 thermal shift, SYPRO orange fluorescence; AID 720646, 2013; thermal shift activity, °C (ΔTm) at 38 µM; shares compounds with FGF22 binding-1; 2% of 1,000 active;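 active = fitted rise in melting shift crosses a set limit at or below the top valid dose tested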
SYPRO no-protein = compound-only thermal shift signal without protein, dose response, artefact control for FGF22 binder project, biochemical, cherry-picked samples, RT-PCR instrument; shares compounds with FGF22 binding-1; compound-only SYPRO orange thermal shift counter-screen, no protein; AC50, µM (top dose mostly 38 µM); 2% of 1,000 active;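 active = rising signal whose fitted curve reaches the 0.54 level within the top valid dose, showing a melting point, actives reach about 13 µM in these data; inactive = the rest, including activity in the opposite direction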; note: value is where the raw curve crosses a fixed level and not half-maximal
Numbers without * were called inactive; i = inactive; x = no result shown; ! = a repeat was not active; [ ] = dose if it differs, or a comment. Rows were chosen to be rich in hits. Some 2% of all compounds tested hit in one or more screens of this group.

SMILES | DAGLB inhibitor | VLA-4 inh | Exocytosis inh | MT1-MMP act inh | FGF22 binding-1 | ABCB6 inh 2 | FGF22 binding-2 | SYPRO no-protein
O=C(O)CCc1nn2c3ccccc3n(CC(=O)c3ccccc3)c2nc1=O | -1 | 4 | -2 | 0 | x | 104 | x | x
O=C(O)c1cccc(-n2cc(-c3cccc(C(F)(F)F)c3)cn2)c1 | 5 | 7 | -7 | 0 | 1.6* | 99 | 0.17 | i
O=C(N/N=C/c1ccc(Cl)cc1)c1ccc2nc[nH]c2c1 | 2 | x | 2 | -3 | 2.5* | 94 | 0.017 | i
CCCNC(=O)Nc1ccc2c(c1)C(=O)N(C)C[C@H](OC)[C@@H](C)CN(C(=O)c1ccccc1F)[C@H](C)CO2 | x | x | x | x | 1.7* | x | 0.056 | i
COCCN1CCN(Cc2nc(Cc3ccc(OC)c(OC)c3)no2)CC1 | 1 | 9 | -8 | 1 | 8.0* | 100 | 0.052 | i
O=C(Nc1nccs1)c1ccc(S(=O)(=O)NCc2cccs2)cc1 | 1 | -5 | 7 | -2 | 1.4* | 98 | -0.055 | i
COc1ccccc1NC(=O)N(C)C[C@@H]1Oc2ncc(C#CCN(C)C)cc2C(=O)N([C@H](C)CO)C[C@@H]1C | x | x | x | x | 1 | x | x | x
C[C@H]1CN([C@@H](C)CO)C(=O)Cc2cc(NS(=O)(=O)c3ccc(F)cc3)ccc2O[C@H]1CN(C)CC1CCCCC1 | x | x | x | x | 12* | x | 0.12 | i
O=C(C[C@@H]1C[C@H]2c3cc(NC(=O)NC4CCCC4)ccc3O[C@H]2[C@H](CO)O1)NCc1ccccc1 | x | x | x | x | 0 | x | x | x
Cc1noc(C)c1NC(=O)N(C)C[C@@H]1Oc2ccc(NC(=O)NC(C)C)cc2CC(=O)N([C@@H](C)CO)C[C@@H]1C | x | x | x | x | 0 | x | x | x
COc1ccc2c3c([nH]c2c1)[C@@H](CO)N(Cc1ccccc1OC)CC31CN(C)C1 | x | x | x | x | 0 | x | x | x
O=[N+]([O-])c1ccc(Nc2cccc(F)c2)nc1 | 1 | -9 | -3 | 2 | 3.5* | 95 | 0.14 | i
Cc1cc(C)cc(NC(=O)CN2C(=O)NC(Cc3c[nH]c4ccccc34)C2=O)c1 (stereo not given) | -2 | 11 | 18 | 5 | 1.6* | 97 | x | i
O=C(Nc1nnc(C(F)(F)F)s1)c1ccc(Br)s1 | 4 | -1 | 6 | -3 | 2.0* | 91 | -0.072 | i
CC(C)n1c(=O)c2ccccc2n1Cc1cn(-c2ccc(Cl)cc2)nn1 | x | x | -1 | 1 | 2.6* | 94 | 0.39 | i
O=C(CNc1ccccc1OC(F)F)N1CCc2ccccc21 | -7 | 19 | 1 | 1 | 1.4* | 104 | 0.067 | i
C[C@@H]1CN([C@H](C)CO)S(=O)(=O)c2ccc(C#CCN(C)C)cc2O[C@@H]1CN(C)Cc1ccccc1F | 1 | x | 1 | 3 | 4.7*! | 100 | 0.15 | i
CC(=O)Oc1ccc(C(=O)Nc2ccccc2C(=O)N2CCCCC2)cc1 | 0 | 11 | 4 | 2 | 1.8* | 101 | 0.15 | i
C[C@@H]1CCCCO[C@H](CN(C)Cc2ccc3c(c2)OCO3)[C@H](C)CN([C@@H](C)CO)C(=O)c2cc(NC(=O)c3ccncc3)ccc2O1 | x | x | x | x | 0 | x | x | x
